Measured values gathered from unrelated publications.
Compare with care: the assays were run in different laboratories.
Target: Lymphokine-activated killer T-cell-originated protein kinase (PBK, Homo sapiens, UniProt Q96KB5)
Sequence (Q96KB5 1-322, as in one of the studies): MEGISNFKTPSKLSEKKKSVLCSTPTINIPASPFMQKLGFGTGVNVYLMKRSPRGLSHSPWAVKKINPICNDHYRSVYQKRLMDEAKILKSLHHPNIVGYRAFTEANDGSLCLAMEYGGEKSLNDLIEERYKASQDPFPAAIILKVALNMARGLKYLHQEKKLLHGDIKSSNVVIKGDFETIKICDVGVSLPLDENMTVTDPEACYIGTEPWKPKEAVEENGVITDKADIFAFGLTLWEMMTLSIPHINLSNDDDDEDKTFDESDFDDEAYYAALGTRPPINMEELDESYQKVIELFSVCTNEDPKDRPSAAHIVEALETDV

O=C(Nc1cnn(-c2csc(C(=O)NC3COC3)c2)c1)Nc1c(F)cccc1Cl — remaining activity (enzyme activity; inhibitor; 5 µM): 98.2%
CC/C(=N\NC(=O)NCc1cccc(O)c1)c1ccc(O)c(C)c1O — inhibition (enzyme activity; inhibitor; 0.1 µM): -7.3%
CCN1CCC2(CC1)NC(=O)c1c(c3ccc(Cl)c(Cl)c3n1C)C2C#N (racemic) — ΔTm (thermal stability; DSF; 10 µM): -0.3 °C
CC(C)(C)c1nc(-c2cccc(NS(=O)(=O)c3c(F)cccc3F)c2F)c(-c2ccnc(N)n2)s1 — remaining activity (enzyme activity; inhibitor; radiometric; 1 µM): 99%
Cn1c2c(Cl)c(Cl)ccc2c2cc(N)[nH]c(=O)c21 — ΔTm (thermal stability; DSF; 10 µM): 0.6 °C
CC(C)(C)c1nc2c(s1)c1nc(N)ncc1c1ccc(NS(=O)(=O)c3c(F)cccc3F)c(F)c12 — remaining activity (enzyme activity; inhibitor; radiometric; 1 µM): 92%
CC(C)(O)[C@H]1CC[C@H](Nc2ccc3ncc(-c4cccc(C(F)(F)F)c4)n3n2)CC1 — remaining activity (enzyme activity; inhibitor; 1 µM): 87.2%
N#CCCc1ccc2c(c1)-c1[nH]c3ccc([N+](=O)[O-])cc3c1CC(=O)N2 — remaining signal (cell-free assay; 0.5 µM): 95.4%
Cn1c2c(c3ccccc31)C(C#N)C(C)(C)NC2=O (centres unmarked) — ΔTm (thermal stability; DSF; 10 µM): -0.8 °C
O=C1Nc2ccc(Cl)cc2C1=Cc1cc(Cl)c(O)c(Cl)c1 — remaining signal (cell-free assay; 0.5 µM): 86.1%
Cc1sc(C(=O)NC2COC2)cc1-n1cc(NC(=O)Nc2c(F)cccc2Cl)cn1 — remaining activity (enzyme activity; inhibitor; 10 µM): 88.5%
